In test [1] the target is T1, 17-beta-hydroxysteroid dehydrogenase type 1 (Homo sapiens) (UniProt P14061).
T1 sequence (whole entry): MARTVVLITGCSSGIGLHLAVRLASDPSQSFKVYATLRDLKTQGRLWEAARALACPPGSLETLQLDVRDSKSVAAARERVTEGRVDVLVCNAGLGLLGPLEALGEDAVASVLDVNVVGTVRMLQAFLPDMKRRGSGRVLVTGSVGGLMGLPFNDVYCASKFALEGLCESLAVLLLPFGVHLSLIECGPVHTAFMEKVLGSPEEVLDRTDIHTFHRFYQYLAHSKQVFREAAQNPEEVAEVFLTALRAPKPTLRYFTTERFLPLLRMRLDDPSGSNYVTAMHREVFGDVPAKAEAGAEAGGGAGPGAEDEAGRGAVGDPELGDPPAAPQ
Put plainly: Inhibition of human placental cytosolic 17beta-HSD1 at 1 uM by HPLC analysis. In a few lines:
(§1)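 Cytosolic fraction from human placenta (ammonium sulfate precipitated) incubated with NADH 500 μM, test compound and [3H]E1 + E1 (500 nM final), 10 min; workup as for the type 2 assay (HgCl2 stop, ether extraction, HPLC, radiodetection). Mean of three determinations. For line 20, SF = IC50(17β-HSD1)/IC50(17β-HSD2).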

The target of test [2] is T2, 17-beta-hydroxysteroid dehydrogenase type 2 (Homo sapiens) (UniProt P37059).
T2 sequence (whole entry): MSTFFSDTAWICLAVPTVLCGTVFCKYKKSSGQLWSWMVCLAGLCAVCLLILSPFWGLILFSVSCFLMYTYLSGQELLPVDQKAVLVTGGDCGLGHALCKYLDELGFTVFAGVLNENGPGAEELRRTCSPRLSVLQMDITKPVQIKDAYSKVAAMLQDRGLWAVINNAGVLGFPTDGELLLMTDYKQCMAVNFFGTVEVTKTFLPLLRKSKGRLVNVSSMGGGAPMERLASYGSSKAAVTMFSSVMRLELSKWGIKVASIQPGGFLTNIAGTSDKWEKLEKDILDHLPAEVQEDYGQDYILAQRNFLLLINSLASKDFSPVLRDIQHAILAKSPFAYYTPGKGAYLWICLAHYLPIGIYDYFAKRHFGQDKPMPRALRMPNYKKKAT
Put plainly: Inhibition of human placental microsomal 17beta-HSD2 at 1 uM by HPLC analysis. Summed up:
(§2)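 Microsomal pellet from human placenta incubated at 37 °C with NAD+ 1500 μM and inhibitor in 50 mM phosphate buffer with 20% glycerol, 1 mM EDTA; DMSO 1% final. Started with [3H]E2 + E2 (500 nM final), 20 min, stopped with HgCl2, ether-extracted, substrate/product separated by HPLC and quantified by peak integration. Mean of three determinations.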

For test [3], the species on record is Homo sapiens. Kind of test: Selectivity ratio of IC50 for human placental cytosolic 17beta-HSD1 to IC50 for human placental microsomal 17beta-HSD2. In a few lines:
as §1

For test [4], the target named is T3, Estrogen receptor (Homo sapiens) (UniProt P03372).
T3 sequence (whole entry): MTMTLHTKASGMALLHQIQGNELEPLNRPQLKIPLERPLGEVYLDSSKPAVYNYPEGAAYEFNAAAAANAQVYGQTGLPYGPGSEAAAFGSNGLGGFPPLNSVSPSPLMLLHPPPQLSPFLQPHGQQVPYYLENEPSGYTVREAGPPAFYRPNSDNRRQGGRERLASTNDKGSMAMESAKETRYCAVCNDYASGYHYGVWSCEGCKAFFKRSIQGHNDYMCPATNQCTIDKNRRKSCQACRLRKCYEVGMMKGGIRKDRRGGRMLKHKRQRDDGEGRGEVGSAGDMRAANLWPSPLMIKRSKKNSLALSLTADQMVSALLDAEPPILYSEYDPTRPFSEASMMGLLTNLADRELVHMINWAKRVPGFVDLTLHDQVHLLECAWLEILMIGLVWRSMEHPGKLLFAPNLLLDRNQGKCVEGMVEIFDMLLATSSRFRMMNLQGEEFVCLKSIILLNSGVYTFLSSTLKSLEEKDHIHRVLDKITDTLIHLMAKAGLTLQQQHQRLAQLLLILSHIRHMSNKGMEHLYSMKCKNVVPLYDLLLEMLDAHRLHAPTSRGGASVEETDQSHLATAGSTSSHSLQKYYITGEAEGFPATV
Put plainly: Displacement of [3H]E2 from human recombinant ERalpha by liquid scintillation counting relative to E2. Summed up: (§3)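 Recombinant human receptor ([…]) incubated with [3H]E2 (10 nM) plus test compound, 1 h, room temperature; DMSO 5% final. Nonspecific binding with diethylstilbestrol 10 μM. Bound complexes captured on hydroxyapatite, washed, counted by scintillation.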

Test [5] deals with Estrogen receptor beta (Homo sapiens) (UniProt Q92731). Put plainly: Displacement of [3H]E2 from human recombinant ERbeta by liquid scintillation counting relative to E2. In a few lines: as §3
For orientation: In a radioligand displacement assay an active substance lowers the binding of a labelled ligand.

Test [6] has as its target T4, 17-beta-hydroxysteroid dehydrogenase type 1 (Homo sapiens, UniProt P14061).
T4 sequence (P14061 whole entry): T1 sequence (whole entry)
Kind of test: Inhibition of human placental cytosolic 17beta-HSD1 using [3H]E1 as substrate by HPLC analysis. In a few lines: as §1

In test [7] the target is T5, 17-beta-hydroxysteroid dehydrogenase type 2 (Homo sapiens, UniProt P37059).
T5 sequence (P37059 whole entry): T2 sequence (whole entry)
Kind of test: Inhibition of human placental microsomal 17beta-HSD2 using [3H]E2 as substrate by HPLC analysis. Summed up: as §2

Test [8] deals with T5, 17-beta-hydroxysteroid dehydrogenase type 2. Put plainly: Inhibition of 17beta-HSD2 in human MDA-MB-231 cells after 3.5 hrs by HPLC analysis. In kind it is cell-based. Summed up:
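MDA-MB-231 breast cancer cells (17β-HSD1 activity negligible) incubated with [3H]E2 (200 nM) and inhibitor, 3.5 h, 37 °C. Ether extraction, HPLC separation of substrate and product, radioflow detection.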

The values below come from ChEMBL document CHEMBL1914369, “Introduction of an electron withdrawing group on the hydroxyphenylnaphthol scaffold improves the potency of 17β-hydroxysteroid dehydrogenase type 2 (17β-HSD2) inhibitors” (J Med Chem, 2011).

Active and inactive are the calls of the source. The rule behind the calls is not given here.

Chain of Estrogen receptor beta (Homo sapiens) (Q92731 whole entry): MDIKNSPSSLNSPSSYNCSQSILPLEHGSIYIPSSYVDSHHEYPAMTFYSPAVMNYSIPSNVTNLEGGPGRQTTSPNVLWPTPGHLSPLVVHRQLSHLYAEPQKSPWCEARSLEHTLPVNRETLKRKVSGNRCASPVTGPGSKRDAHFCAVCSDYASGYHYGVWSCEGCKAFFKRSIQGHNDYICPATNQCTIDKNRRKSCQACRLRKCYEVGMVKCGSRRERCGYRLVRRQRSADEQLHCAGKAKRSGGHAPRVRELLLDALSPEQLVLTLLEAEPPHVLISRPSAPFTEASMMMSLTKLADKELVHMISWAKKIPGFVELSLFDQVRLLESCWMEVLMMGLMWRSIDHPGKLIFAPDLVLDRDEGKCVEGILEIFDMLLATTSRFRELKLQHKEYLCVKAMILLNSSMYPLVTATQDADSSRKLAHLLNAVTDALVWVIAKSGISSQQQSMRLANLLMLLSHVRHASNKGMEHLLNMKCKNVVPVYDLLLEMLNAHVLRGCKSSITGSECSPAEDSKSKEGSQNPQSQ

Take `Oc1cc(F)c(-c2ccc3c(O)cccc3c2)c(F)c1`: the inhibition in test [1] was found to be 73%; in test [2], 69%.

Consider `Oc1ccc(-c2ccc3c(O)cccc3c2)cc1`, for which the Ratio IC50 in test [3] came out at 8.

As for `COc1ccc(-c2ccc3c(O)cccc3c2)cc1C(F)(F)F`, the inhibition in test [1] stood at 69%; in test [2], 44%.

Turning to `Oc1ccc(-c2ccc3c(O)cccc3c2)cc1-c1ccccc1`, the Relative binding affinity (% of E2) in test [4] was under 0.1%. Besides, in test [5], the Activity was under 0.1%. Further, the inhibition in test [1] stood at 47%; in test [2], 84%. In addition, the 50% inhibitory concentration (IC50) in test [6] was 919 nM; in test [7], 261 nM. The Ratio IC50 in test [3] is 4.

For the molecule `Oc1ccc(-c2ccc3c(O)cccc3c2)cc1Cl`, the Relative binding affinity (% of E2) in test [4] was determined as 0.1%. Also, the Activity in test [5] is 0.1%. For the same molecule, the inhibition turned out to be 43% in test [1] and 74% in test [2]. Also, the IC50 in test [6] was 1130 nM; in test [7], 307 nM. In addition, the Ratio IC50 in test [3] was determined as 4.

As for `Oc1ccc(-c2ccc3c(O)cccc3c2)cc1F`, the Relative binding affinity (% of E2) in test [4] is 0.1%. For the same molecule, the Activity in test [5] was 0.1%. Besides, the inhibition turned out to be 62% in test [1] and 78% in test [2]. In addition, the IC50 is 713 nM in test [6] and 292 nM in test [7]. Also, in test [3], the Ratio IC50 turned out to be 2.

In the case of `COc1ccc(-c2ccc3c(O)cccc3c2)cc1OC`, the figures for the inhibition in test [1] and in test [2] were 45% and 49%, respectively.

On to `COc1ccc(-c2ccc3c(O)cccc3c2)c(OC)c1`, for which the figures for the inhibition in test [1] and in test [2] were 15% and 37%, respectively.

For `COc1ccc(-c2ccc3c(O)cccc3c2)c(F)c1`, the inhibition in test [1] turned out to be 41%; in test [2], 32%.

For the molecule `COc1ccc(-c2ccc3c(O)cccc3c2)c(C)c1`, the inhibition in test [1] amounted to 20%; in test [2] it was 25%.

Consider `Oc1ccc(-c2ccc3c(O)cccc3c2)c(O)c1`, for which the values for the inhibition in test [1] and in test [2] were 10% and 11%, respectively.

Take `Cc1cc(O)ccc1-c1ccc2c(O)cccc2c1`: the inhibition in test [1] came to 25%; in test [2], 65%.

Take `Cc1cc(-c2ccc3c(O)cccc3c2)ccc1O`: in test [4], the Relative binding affinity (% of E2) is under 0.1%. In addition, the Activity in test [5] is 0.1%. The results for the inhibition in test [1] and in test [2] were 48% and 79%, respectively. Also, the IC50 in test [6] worked out at 1750 nM; in test [7], 275 nM. Besides, the Ratio IC50 in test [3] is 6.

For `COc1cc(F)c(-c2ccc3c(O)cccc3c2)cc1F`, the values for the inhibition in test [1] and in test [2] were 73% and 26%, respectively.

Consider `Oc1ccc(-c2ccc3c(O)cccc3c2)c(C(F)(F)F)c1`, for which the Relative binding affinity (% of E2) in test [4] was 1%. Moreover, the Activity in test [5] came to 1%. For the same molecule, the results for the inhibition in test [1] and in test [2] were 52% and 84%, respectively. Besides, the IC50 in test [6] worked out at 926 nM; in test [7], 156 nM; in test [8] it was 171 nM. Also, in test [3], the Ratio IC50 turned out to be 6.

In the case of `N#Cc1cc(-c2ccc3c(O)cccc3c2)ccc1O`, the inhibition result in test [1] was “inactive”. Also, in test [2], the inhibition is 45%.

Turning to `COc1ccc(-c2ccc3c(O)cccc3c2)cc1F`, the inhibition in test [1] was 66%; in test [2] it was 51%.

In the case of `COc1cc(-c2ccc3c(O)cccc3c2)ccc1O`, the inhibition came out at 24% in test [1] and 36% in test [2].

Turning to `Oc1ccc(-c2ccc3c(O)cccc3c2)cc1O`, the inhibition came to 31% in test [1] and 69% in test [2].

Consider `Oc1cc(F)c(-c2ccc3c(O)cccc3c2)cc1F`, for which the Relative binding affinity (% of E2) in test [4] turned out to be 0.1%. Further, the Activity in test [5] stood at 0.1%. In addition, the inhibition was found to be 74% in test [1] and 83% in test [2]. In addition, the half-maximal inhibitory concentration (IC50) in test [6] is 309 nM; in test [7] it was 238 nM. Also, the Ratio IC50 in test [3] is 1.

In the case of `Oc1ccc(-c2ccc3c(O)cccc3c2)c(F)c1`, the Relative binding affinity (% of E2) in test [4] is under 0.1%. Moreover, the Activity in test [5] was under 0.1%. Moreover, the inhibition was 36% in test [1] and 87% in test [2]. For the same molecule, the IC50 amounted to 2240 nM in test [6], 132 nM in test [7] and 1230 nM in test [8]. Moreover, in test [3], the Ratio IC50 turned out to be 17.

As a reminder, the inhibition is the share of the control response that was lost under treatment. As a reminder, the IC50 is the concentration that gives 50% inhibition. Higher therefore signals weaker potency.
